# Mcl1 Bid PPI = disrupts binding of human Mcl-1 to Bid peptide; actives 0.97% (n = 220,000); Q07820; inhibition, % at 21.7 µM; TR-FRET Mcl-1/Bid-Dy647 peptide binding, 1536-well; AID 1021;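 active means compounds that cut the binding signal by more than half at the single screening dose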;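 further: His-tagged Mcl-1 with europium anti-His antibody binding Bid BH3 peptide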
# Mcl1 Noxa PPI = Mcl-1/Noxa interaction inhibition; actives 1.5% (n = 220,000); TR-FRET Mcl-1/Noxa peptide binding, 2 h; inhibition, % at 21.7 µM; AID 1022; Q07820;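 active means compounds that cut the protein-peptide binding signal by more than 50% relative to plate controls in a single-dose test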;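 further: His-tagged Mcl-1 with rhodamine Noxa BH3 peptide and terbium anti-His antibody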
# EBV gp42 inh = blocks Epstein-Barr virus glycoprotein 42 binding | Fluorescence polarization binding assay, mP read-out | Q1HVG2 | inhibition, % (tested at 21.74 µM) | actives 0.42% (n = 220,000) | AID 1085; in the data active means inhibition above about 50%
# Target sequence (Q1HVG2 whole entry, looked up): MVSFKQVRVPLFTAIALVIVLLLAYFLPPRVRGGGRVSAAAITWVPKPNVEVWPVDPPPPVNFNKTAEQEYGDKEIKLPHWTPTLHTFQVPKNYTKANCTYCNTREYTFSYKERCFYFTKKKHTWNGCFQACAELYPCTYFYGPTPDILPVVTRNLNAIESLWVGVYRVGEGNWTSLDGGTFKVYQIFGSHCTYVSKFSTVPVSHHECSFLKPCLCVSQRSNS
# Bim-Mcl-1 = human Bim-Mcl-1 interaction inhibition; Q07820; Bead-based flow cytometry, Bim peptide-Mcl-1 binding; inhibition, % at 10 µM; actives 0.1% (n = 190,000); in the data active means inhibition above about 40%
# MCL1 BIM primary = MCL1-BIM-BH3 interaction inhibition (human); Q07820; actives 0.68% (n = 320,000); GST-MCL1 / FITC-Bim-BH3 fluorescence polarization; inhibition, % at 10.9 µM;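 active means inhibition above the mean inhibition of all tested compounds plus 3 SD, set per campaign, cut at about 40% in these data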;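 further: higher means more loss of mP so more displacement of Bim peptide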
# RBBP9 inh = human RBBP9 hydrolase inhibition. recombinant RBBP9, FP-Rh probe fluorescence polarization. actives 0.2% (n = 220,000). O75884. AID 1515. inhibition, % at 7.94 µM;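 active means inhibition above the campaign mean of all tested compounds plus 3 SD, cut at about 14% in these data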
# Target sequence (O75884 whole entry, looked up): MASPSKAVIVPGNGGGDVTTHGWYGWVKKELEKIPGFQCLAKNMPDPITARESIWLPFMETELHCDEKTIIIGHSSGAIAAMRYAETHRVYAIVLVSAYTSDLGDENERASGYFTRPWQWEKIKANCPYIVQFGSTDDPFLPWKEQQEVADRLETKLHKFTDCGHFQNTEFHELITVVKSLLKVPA
#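 System: RBBP9 protein / Quantity: 2.5 µM RBBP9 dispensing solution, before mixing / Also added: Serine-hydrolase probe FP-Rh, 375 nM pre-mixing / Dosing: 7.94 µM single dose, 0.794% DMSO / Timing: enzyme-compound preincubation 30 min, then probe labeling 45 min, 25 °C / Signal: FP readout at 525/598 nm / Controls: DMSO-treated enzyme wells and wells lacking RBBP9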
# Numbers stand for hits; – = inactive; · = no result shown; + = active, no number. In the library only some 2.2% were active in any assay of this set; here they are far more common.
SMILES,Mcl1 Bid PPI,Mcl1 Noxa PPI,EBV gp42 inh,Bim-Mcl-1,MCL1 BIM primary,RBBP9 inh
Cc1cccc(/C=N/NC(=O)c2ccncc2)n1,·,·,·,·,–,·
COc1ccc(-c2cn(Cc3ccc(C(N)=O)cc3)c(-c3ccc(Cl)nc3)n2)cc1,·,·,·,·,–,·
CC1(OC(=O)c2ccco2)C(=O)C=C2C=C(c3ccsc3)OC=C2C1=O (configuration not stated),·,·,·,·,–,·
Cc1ccc(-n2c(=O)c3cc4c(=O)n(-c5ccc(C)c(C)c5)c(=O)c4c(C(=O)c4ccc(C(=O)O)cc4)c3c2=O)cc1C,101.5,95.4,–,·,–,–
COc1ccccc1NC(=O)C(=O)N/N=C/c1ccc([N+](=O)[O-])s1,92.7,92.5,79.4,–,·,–
O=[N+]([O-])c1ccc(O)c(N=Cc2sc3ccccc3c2O)c1,–,53,–,–,–,–
COc1ccc(S(=O)(=O)N2CCC(C(=O)N3CCCCC3)CC2)cc1Cl,–,–,–,–,–,–
CCOC(=O)c1c(NC(=O)COC(=O)Cn2c(C)nc3ccccc32)sc2c1CCCC2,55.9,–,–,–,–,–
O=C(O)c1cccc(N2C(=O)/C(=C/c3ccc(SCc4ccc(Cl)cc4)o3)SC2=S)c1,84,89,–,–,·,–
CN(C)C(CNC(=O)CNC(=O)c1ccc2ccccc2c1)c1ccccc1 (configuration not stated),·,·,·,·,–,·
CCNC(=O)c1ccccc1NC(=O)C1CC(=O)N(C(C)C)C1 (configuration not stated),·,·,·,·,–,·
COCCN(C(=S)Nc1ccc(C(C)C)cc1)C(C)c1cccs1 (configuration not stated),–,–,–,–,–,–
COc1ccc(OC(=O)CCN2C(=O)C3C4C=CC(C4)C3C2=O)cc1 (configuration not stated),–,–,–,–,–,–
CCCn1c(=O)c2sccc2n2c(CCCC(=O)NC3CCN(Cc4ccccc4)CC3)nnc12,·,·,·,·,–,·
CC(=O)c1ccc(NC(=O)C(C)Sc2n[nH]c(-c3cccnc3)n2)cc1 (configuration not stated),·,·,·,·,–,·
COC(=O)c1c(C)noc1-c1snnc1C,–,–,–,·,–,–
Cc1ccc2scc(CN3CCCC3)c2c1,·,·,·,·,–,·
CNC(=O)/C(C#N)=C/c1ccc(-c2ccc(OC)cc2[N+](=O)[O-])o1,66,–,–,–,–,–
COc1ccc(C(=O)c2sc3nc(-c4ccc(OC)cc4)ccc3c2N)cc1,–,77.0,–,–,–,–
CN(C)c1ccc2nc3ccc(=[N+](C)C)cc-3sc2c1,–,58,–,–,–,–
Cc1ccc(OCCCC(=O)Nc2ccccc2C(F)(F)F)cc1,–,73.6,–,–,–,–
CN1CCN(C(c2cccnc2)c2ccc3cccnc3c2O)CC1 (configuration not stated),–,51.6,–,–,–,–
C=CCOc1ccc(Br)cc1CNCCCN1CCOCC1,–,57,–,–,–,–
N#Cc1c(-c2ccccc2Cl)cc(-c2ccccc2)[nH]c1=S,–,–,–,–,–,–
CCOC(=O)c1cc2occc2n1CC(=O)NC1CCCCC1C (configuration not stated),99,–,–,–,–,–
SMILES,Mcl1 Bid PPI,Mcl1 Noxa PPI,EBV gp42 inh,Bim-Mcl-1,MCL1 BIM primary,RBBP9 inh
Cc1ccc(C(c2c(O)nc3n(c2=O)CCS3)c2c(O)nc3n(c2=O)CCS3)cc1,–,–,–,–,–,–
COC(=O)c1ccc(OC(=O)CCN2C(=O)C3C4c5ccccc5C(c5ccccc54)C3C2=O)cc1 (configuration not stated),52,–,–,–,–,–
CN(/N=C/c1ccc(-c2ccc([N+](=O)[O-])cc2)o1)c1ccccc1,·,·,·,·,–,·
c1ccc2c(c1)nnn2-c1ncnc2sc3c(c12)CCCC3,80,–,–,–,–,–
CC(=O)Nc1ccc(NC(=O)c2cc(=O)c3cc(C)cc(C)c3o2)cc1,·,·,·,·,–,·
CCOC(=O)Cc1csc(NC(=O)CSc2nnnn2-c2ccc(F)cc2)n1,–,–,–,–,–,–
CCOc1cc(/C=N\Nc2nc(-c3ccc(C)cc3)c(NC(C)=O)s2)ccc1O,–,67,–,·,–,–
CCOC(=O)C1=NNC(C(=O)c2ccc(Cl)cc2)C1c1ccc(OC)cc1 (configuration not stated),–,–,82.2,–,–,–
CCC(=O)OC1(C)C(=O)C=C2C=C(c3ccsc3)OC=C2C1=O (configuration not stated),–,68,–,·,–,·
CN(C)C(CNC(=O)CNC(=O)Cc1cccc2ccccc12)c1ccccc1 (configuration not stated),·,·,·,·,–,·
O=c1[nH]c2ccccc2nc1C(F)(F)C(F)F,63,–,–,–,–,–
CCc1ccc(S(=O)(=O)Nc2ccc(O)c3c(=O)cc(-c4ccccc4Cl)oc23)cc1,–,–,–,·,–,·
Cc1cccc(C(=O)N2CCC(c3nc(-c4ccc(S(=O)(=O)N5CCOCC5)cc4)no3)CC2)c1,·,·,·,47,–,–
CCCCC1=CC2=C(c3ccco3)C(=O)C(C)(OC(=O)c3ccc(OC)cc3)C(=O)C2=CN1CC1CC1 (configuration not stated),–,–,–,·,–,·
COC(=O)c1sc(-c2ccc(C(C)(C)C)cc2)cc1NC(=O)c1ccccc1C(=O)O,–,51,–,·,–,–
Oc1ccc(-c2nc(-c3ccc(O)c(O)c3)cs2)cc1,–,59.0,–,–,–,–
O=[N+]([O-])c1ccc2c(c1)N([O-])C1(CCCCC1)[N+]2=O,–,83,–,·,·,–
O=C(/C=C/c1ccccc1[N+](=O)[O-])Nc1ccc(S(=O)(=O)Nc2ncccn2)cc1,·,·,·,·,–,·
Cc1ccccc1N/C(=C(/C(Cl)=C(Cl)Cl)[N+](=O)[O-])n1nnc2ccccc21,54,–,–,–,–,–
Cc1ccc(C(NC(=O)C(C)C)c2cc([N+](=O)[O-])c3cccnc3c2O)cc1 (configuration not stated),–,–,–,–,–,–
CCOC(=O)Cc1csc(NC(=O)CSc2nnnn2-c2ccc(C)c(C)c2)n1,80,–,–,–,–,–
N=C1C(c2nc3ccccc3c(=O)[nH]2)=C(O)CN1c1ccccc1,–,–,–,–,·,–
COCCn1c(SCC(=O)NC(=O)NCc2ccccc2)nc2ccccc21,56,–,–,–,–,–
O=c1c(C(c2ccccc2)c2c(O)sc3ccccc3c2=O)c(O)sc2ccccc12,71,53,–,–,–,–
CN(C)CCCNS(=O)(=O)c1ccc(N2CCN(Cc3ccc4c(c3)OCO4)CC2)c([N+](=O)[O-])c1,·,·,·,·,–,·

# Screening results: PubChem BioAssay, several laboratories
